Reference: article PMC3548047 (Nature, 2013)
Where a SMILES comes first, the peptide text is derived from it. The star is where a group is joined. Myristoyl = CCCCCCCCCCCCCC(=O)*

Key:
[1] = target: T1, PKMζ (Rattus norvegicus, UniProt P09217); test: LANCE TR-FRET in vitro kinase assay, purified PKMζ; assay type: biochemical
T1 sequence (P09217 1-409 isoform P09217-2): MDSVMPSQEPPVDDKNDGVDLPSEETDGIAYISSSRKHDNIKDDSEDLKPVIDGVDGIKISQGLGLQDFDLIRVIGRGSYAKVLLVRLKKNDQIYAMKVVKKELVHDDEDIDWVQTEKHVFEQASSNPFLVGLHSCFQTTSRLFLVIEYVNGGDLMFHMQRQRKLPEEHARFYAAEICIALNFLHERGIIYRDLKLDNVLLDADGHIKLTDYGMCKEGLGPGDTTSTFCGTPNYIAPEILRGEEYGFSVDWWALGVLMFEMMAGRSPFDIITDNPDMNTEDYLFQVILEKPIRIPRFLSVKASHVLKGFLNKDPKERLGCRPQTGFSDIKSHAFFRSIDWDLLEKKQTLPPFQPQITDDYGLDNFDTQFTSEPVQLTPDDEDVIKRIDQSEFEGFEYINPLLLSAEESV

[2] = target: T2, PKCζ (Rattus norvegicus, UniProt P09217); test: LANCE TR-FRET in vitro kinase assay, purified PKCζ; assay type: biochemical
T2 sequence (P09217 1-592): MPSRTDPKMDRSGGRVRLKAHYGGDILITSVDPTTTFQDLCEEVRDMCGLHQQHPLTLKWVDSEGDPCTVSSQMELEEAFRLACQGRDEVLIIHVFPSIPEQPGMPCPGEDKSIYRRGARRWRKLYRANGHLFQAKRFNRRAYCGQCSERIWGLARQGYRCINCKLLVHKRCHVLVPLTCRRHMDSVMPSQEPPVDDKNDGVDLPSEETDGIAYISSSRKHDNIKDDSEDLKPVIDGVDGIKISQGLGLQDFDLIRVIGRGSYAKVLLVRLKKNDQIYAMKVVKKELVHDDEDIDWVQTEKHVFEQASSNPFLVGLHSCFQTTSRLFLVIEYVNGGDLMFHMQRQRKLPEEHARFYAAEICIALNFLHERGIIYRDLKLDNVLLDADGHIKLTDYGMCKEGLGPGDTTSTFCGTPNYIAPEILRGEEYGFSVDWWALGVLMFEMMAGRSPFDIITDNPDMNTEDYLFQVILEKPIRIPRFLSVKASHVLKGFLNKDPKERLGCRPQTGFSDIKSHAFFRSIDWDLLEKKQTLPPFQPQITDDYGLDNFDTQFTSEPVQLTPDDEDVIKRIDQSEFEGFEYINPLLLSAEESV

[3] = target: T3, PKCι (Rattus norvegicus, UniProt F1M7Y5); test: LANCE TR-FRET in vitro kinase assay, purified PKCι; assay type: biochemical
T3 sequence (F1M7Y5 1-596): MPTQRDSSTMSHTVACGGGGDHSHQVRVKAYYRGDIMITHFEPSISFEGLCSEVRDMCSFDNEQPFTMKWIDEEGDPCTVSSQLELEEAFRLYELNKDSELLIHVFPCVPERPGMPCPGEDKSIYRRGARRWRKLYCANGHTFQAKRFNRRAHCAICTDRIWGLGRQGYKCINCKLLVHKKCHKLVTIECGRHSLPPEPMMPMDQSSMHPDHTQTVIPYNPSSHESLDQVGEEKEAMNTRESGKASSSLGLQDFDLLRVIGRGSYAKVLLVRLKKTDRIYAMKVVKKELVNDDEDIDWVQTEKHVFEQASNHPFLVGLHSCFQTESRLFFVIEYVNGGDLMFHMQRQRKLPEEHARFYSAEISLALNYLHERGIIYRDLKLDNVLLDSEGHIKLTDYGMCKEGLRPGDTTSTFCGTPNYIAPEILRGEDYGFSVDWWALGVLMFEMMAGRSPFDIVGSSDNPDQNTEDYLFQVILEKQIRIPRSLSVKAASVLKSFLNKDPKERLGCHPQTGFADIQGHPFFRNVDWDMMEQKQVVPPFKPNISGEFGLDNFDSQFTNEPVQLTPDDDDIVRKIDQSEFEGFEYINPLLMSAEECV

[4] = system: object location memory in rats; conditions: ZIP bilaterally into the hippocampus; cited from earlier work
[5] = system: fear memory in rats; conditions: ZIP administration into the amygdala; cited from earlier work
[6] = system: Prkcz−/− mice (cocaine reward memory); assay type: in vivo; conditions: ZIP 10 nmol/µl, 1 µl per side into NAc
In short: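 Two-chamber CPP with 20-min conditioning sessions; saline or cocaine 10 mg/kg i.p., counterbalanced. Bilateral cannulae placed in the NAc (1.40 mm anterior, ±1.0 mm lateral, −3.8 mm ventral) under ketamine/xylazine, with one week of recovery. ZIP at 10 mM in 0.9% saline, or saline, via injectors 0.7 mm past the guides, left 1 min. Index: cocaine-side time on test minus preconditioning time. Mice with placements outside the NAc (Nissl) and Grubbs outliers excluded.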

[7] = system: cocaine reward memory in rats; conditions: ZIP injection into the NAc; cited from earlier work
[8] = system: Prkcz−/− mice (drug reward memory); test: Cocaine conditioned place preference, non-cannulated Prkcz−/− mice; assay type: in vivo; conditions: cocaine 10 mg/kg i.p.; male mice; t=0.153, P=0.88

| Structure (SMILES) | Ki [1] [µM] | inhibition of PKMζ, PKCι and PKCζ compared (Ki), in words ([1]; in vitro kinase assay, PKMζ) | Ki [2] [µM] | Ki [3] [µM] | other results |
| --- | --- | --- | --- | --- | --- |
| COc1ccc2c(c[n+](C)c3c4cc5c(cc4ccc23)OCO5)c1OC [Chelerythrine, chelerythrine] | 76 |  |  |  | inhibition of PKMζ with DTT, in words ([1]; 1 mM DTT included): lost all inhibitory activity; appearance in the presence of DTT ([1]; 1 mM DTT present): changed color; inhibition of PKMζ without DTT, in words ([1]; assayed without dithiothreitol (DTT)): weak inhibitor of PKMζ |
| CCCCCCCCCCCCCC(=O)N[C@@H](CCCNC(=N)N)C(=O)N[C@@H](CC(C)C)C(=O)N[C@@H](Cc1ccc(O)cc1)C(=O)N[C@@H](CCCNC(=N)N)C(=O)N[C@@H](CCCCN)C(=O)N[C@@H](CCCNC(=N)N)C(=O)N[C@H](C(=O)N[C@@H](Cc1c[nH]c2ccccc12)C(=O)N[C@@H](CCCNC(=N)N)C(=O)N[C@@H](CO)C(=O)N[C@@H](C)C(=O)NCC(=O)N[C@@H](CCCNC(=N)N)C(=O)O)[C@@H](C)CC [Scrambled ZIP] (Myristoyl-RLYRKRIWRSAGR-OH; N-terminus and C-terminus assumed) | 15.4 | inhibited PKMζ, PKCι and PKCζ with similar Ki values | 5.51 | 4.92 |  |
| CCCCCCCCCCCCCC(=O)N[C@@H](CO)C(=O)N[C@H](C(=O)N[C@@H](Cc1ccc(O)cc1)C(=O)N[C@@H](CCCNC(=N)N)C(=O)N[C@@H](CCCNC(=N)N)C(=O)NCC(=O)N[C@@H](C)C(=O)N[C@@H](CCCNC(=N)N)C(=O)N[C@@H](CCCNC(=N)N)C(=O)N[C@@H](Cc1c[nH]c2ccccc12)C(=O)N[C@@H](CCCNC(=N)N)C(=O)N[C@@H](CCCCN)C(=O)N[C@@H](CC(C)C)C(=O)O)[C@@H](C)CC [ZIP, myristoylated zeta inhibitory peptide] (Myristoyl-SIYRRGARRWRKL-OH; C-terminus assumed) | 2.11 | inhibited PKMζ, PKCι and PKCζ with similar Ki values | 1.7 | 1.43 | object location memory performance, in words [4]: impaired; performance in cued fear conditioning, in words [5]: impaired; difference in Ki values between ZIP and scrambled ZIP ([1]; PKMζ, in vitro kinase assay): 7.3 -fold; t statistic for ZIP versus saline, cocaine CPP [6]: 2.258; cocaine reward memory, in words [7]: can erase cocaine reward memory |
| COC(=O)[C@H]1[C@@H](OC(=O)c2ccccc2)C[C@@H]2CC[C@H]1N2C [cocaine] |  |  |  |  | cocaine CPP index, Prkcz−/− versus wild-type, in words [8]: no genotype difference in the cocaine CPP index |
